Columns and labels:
Format in all cases: functional
[1] = tested on: Mus musculus; assay: Antitumor activity was evaluated as percent increase in life span in BDF1 mice (six mice per group) implanted intraperitoneally with P-388 leukemia cells (10e6 )at a dose of 100 mg/Kg,; conditions: P388, ip
Summary of the method: (§1)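 Male BDF1 mice (average weight 23 g) implanted ip with 10^6 P-388 cells on day 0. Treatment in sterile 0.9% saline given ip daily for 9 days starting 24 h after implantation; saline-only controls. Animals observed up to 60 days. Median survival of treated (T) vs controls (C) expressed as %ILS = (T/C − 1) × 100; significance at P < 0.05.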

[2] = tested on: Mus musculus; assay: Antitumor activity was evaluated as percent increase in life span in BDF1 mice (six mice per group) implanted intraperitoneally with P-388 leukemia cells (10e6 )at a dose of 300 mg/Kg,; conditions: P388, ip; summary of the method: as §1
[3] = tested on: Mus musculus; assay: Antitumor activity was evaluated as percent increase in life span in BDF1 mice (six mice per group) implanted intraperitoneally with P-388 leukemia cells (10e6 )at a dose of 500 mg/Kg,; conditions: P388, ip; summary of the method: as §1
[4] = tested on: Mus musculus; assay: Antitumor activity was evaluated as median survival time in BDF1 mice (six mice per group) implanted intraperitoneally with P-388 leukemia cells (10e6 )at a dose of 300 mg/Kg,
Summary of the method: (§2)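 Male BDF1 mice (average weight 23 g) inoculated ip with 10^6 P-388 leukemia cells on day 0; leukemia maintained by weekly ip passage in female DBA/2 mice. Compound in sterile 0.9% saline given ip once daily for 9 consecutive days starting 24 h after implantation; controls received saline alone. Animals observed for 60 days or until death; median survival time recorded.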

[5] = tested on: Mus musculus; assay: Antitumor activity was evaluated as median survival time in BDF1 mice (six mice per group) implanted intraperitoneally with P-388 leukemia cells (10e6 )at a dose of 500 mg/Kg,; summary of the method: as §2
[6] = tested on: Mus musculus; assay: Antitumor activity was evaluated as median survival time in BDF1 mice (six mice per group) implanted intraperitoneally with P-388 leukemia cells (10e6 )at a dose of 100 mg/Kg,; summary of the method: as §2
[7] = tested on: Mus musculus; assay: Antitumor activity was evaluated as percent increase in life span in BDF1 mice (six mice per group) implanted intraperitoneally with P-388 leukemia cells (10e6 )at a dose of 600 mg/Kg,; conditions: P388, ip; summary of the method: as §1
[8] = tested on: Mus musculus; assay: Antitumor activity was evaluated as median survival time in BDF1 mice (six mice per group) implanted intraperitoneally with P-388 leukemia cells (10e6 )at a dose of 600 mg/Kg,; summary of the method: as §2

SMILES | ILS at 100 mg/kg [1] [%] | ILS at 300 mg/kg [2] [%] | ILS at 500 mg/kg [3] [%] | MST [4] [days] | MST [5] [days] | MST [6] [days] | ILS at 600 mg/kg [7] [%] | MST [8] [days]
Nc1ncnc2c1ncn2C1O[C@H](COP2(=O)NCCCO2)[C@@H](O)[C@@H]1O (stereo not given in full) | 33 | 33 | -11 | 12 | 8 | 12 | – | –
Nc1ncnc2c1ncn2[C@@H]1O[C@H](CO)[C@@H](O)[C@H]1O [ADENOSINE] | – | – | – | – | – | – | 33 | 12
Nc1ncnc2c1ncn2C1O[C@H](COP2(=O)OCCCO2)[C@@H](O)[C@@H]1O (stereo not given in full) | 0 | – | – | – | – | 9 | – | –

— ChEMBL document CHEMBL1123076, “Synthesis and biological evaluation of 9-[5'-(2-oxo-1,3,2-oxazaphosphorinan-2-yl)-beta-D-arabinosyl]ade nine and 9-[5'-(2-oxo-1,3,2-dioxaphosphorinan-2-yl)-beta-D-arabinosyl]ade nine: potential neutral precursors of 9-[beta-D-arabinofuranosyl]adenine 5'-monophosphate” (1985)
